The subject of one test is B16. In words: Tested in vitro for cytotoxicity against B16 murine melanoma cells. It counts as functional, Mus musculus. In short, it runs like this:
(§1)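 Clonogenic assay. Cells were suspended in unsupplemented medium at 2-30 000 cells/mL and exposed 2 h at 37 °C, 5% CO2 to 1-400 µM drug (final), with the top dose chosen to give >99% kill. Drug stocks were made in medium or ethanol. After washing, cells were plated at 2-3 dilutions. Colonies of ≥50 cells were stained with crystal violet at 8 days (B16) or 14 days (MCF-7). LC99 was taken by linear regression of log surviving fraction vs concentration.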

For test [1], the system named is HT-29. In words: Tested in vitro for cytotoxicity against HT-29 human colon carcinoma cells under aerobic condition. It counts as functional. In short, it runs like this:
(§2)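 HT-29 colon cells were grown in α-MEM with 10% FBS and given a 4-h drug exposure under aerobic or hypoxic conditions in a clonogenic assay run in duplicate. The top dose was chosen to give >99% kill. LC99 (1% colony survival versus untreated controls) was taken by linear regression of log surviving fraction vs drug concentration.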

Test [2] deals with HT-29. In words: Tested in vitro for cytotoxicity against HT-29 human colon carcinoma cells under hypoxic condition. It counts as functional. In short, it runs like this: as §2
The test system of a further test is MCF7-CP. In words: Tested in vitro for cytotoxicity against MCF-7/CP 4-hydroperoxycyclophosphamide-resistant human breast cancer cells. It counts as functional. In short, it runs like this: as §1
For the next test, the system named is MCF7. In words: Tested in vitro for cytotoxicity against MCF-7/WT wild-type human breast cancer cells. It counts as functional. In short, it runs like this:
as §1

A short description of test [3]: Ratio of lethal conc. under aerobic to hypoxic condition in HT-29 cells. It is filed as functional. In short, it runs like this: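 HT-29 hypoxic selectivity. Aerobic and hypoxic LC99 values (concentration cutting clonogenic survival by 2 log units) come from the log-linear portion of each survival curve after 4-h drug treatment, assayed in duplicate. The ratio is aerobic LC99 over hypoxic LC99.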

Our source for the LC99 and Ratio values is ChEMBL document CHEMBL1133734, “Synthesis and evaluation of nitroheterocyclic phosphoramidates as hypoxia-selective alkylating agents” (2000).

Molecules are shown by their SMILES.

Turning to `NC(=O)c1cc(COP(N)(=O)N(CCBr)CCBr)sc1[N+](=O)[O-]` (stereo not drawn), the LC99 with B16 amounted to 1.4 µM; in the test with HT-29 [1], 0.73 µM; with HT-29 [2], 0.33 µM; in the test on MCF7-CP, 1.5 µM; with MCF7 it was 1.6 µM. Besides, the Ratio in test [3] amounted to 2.2.

Take `N#Cc1cc(COP(N)(=O)N(CCBr)CCBr)sc1[N+](=O)[O-]` (stereo not drawn): the LC99 amounted to 0.45 µM with B16; 0.62 µM in the test on HT-29 [1]; 0.22 µM in the test with HT-29 [2]; 0.24 µM with MCF7-CP; 0.11 µM in the test with MCF7. In addition, in test [3], the Ratio is 2.8.

On to `O=[N+]([O-])c1ccc(COP(=O)(N(CCCl)CCCl)N(CCCl)CCCl)s1`, for which the LC99 with B16 stood at 5.1 µM; in the test on HT-29 [1], 10.8 µM; in the test with HT-29 [2], 6.2 µM; in the test with MCF7-CP, 6.5 µM; in the test with MCF7, 7.9 µM. Moreover, the Ratio in test [3] was found to be 1.7.

Regarding `Cn1c(COP(=O)(N(CCBr)CCBr)N(CCBr)CCBr)ccc1[N+](=O)[O-]`, the LC99 with B16 amounted to 14 µM; in the test on MCF7-CP, 51 µM; in the test with MCF7, 57 µM.

Turning to `Cn1c(COP(=O)(N(CCCl)CCCl)N(CCCl)CCCl)ccc1[N+](=O)[O-]`, the LC99 in the test with B16 worked out at 70 µM; with MCF7-CP, 245 µM; in the test on MCF7 it was 205 µM.

As for `O=P(OCc1cccs1)(N(CCCl)CCCl)N(CCCl)CCCl`, the LC99 in the test with B16 was 120 µM; with MCF7-CP it was 205 µM; with MCF7 it was 211 µM.

As to `O=P(OCc1ccco1)(N(CCCl)CCCl)N(CCCl)CCCl`, the LC99 in the test with B16 was found to be 53 µM; in the test on MCF7-CP it was 230 µM; in the test on MCF7, 300 µM.

With `CN(C)c1cc(COP(N)(=O)N(CCBr)CCBr)sc1[N+](=O)[O-]` (stereo not drawn), the LC99 was 52 µM in the test on B16; 180 µM with HT-29 [1]; 8.9 µM in the test with HT-29 [2]; 110 µM with MCF7-CP; 88 µM in the test with MCF7. Also, in test [3], the Ratio came to 20.

Consider `O=[N+]([O-])c1ccc(COP(=O)(N(CCBr)CCBr)N(CCBr)CCBr)o1`, for which the values for the LC99 with B16, in the test with MCF7-CP and in the test with MCF7 were 1.7 µM, 2.3 µM and 1.9 µM, respectively.

As for `Cn1c([N+](=O)[O-])cnc1COP(=O)(N(CCCl)CCCl)N(CCCl)CCCl`, the LC99 in the test with B16 was 150 µM; in the test on HT-29 [1] it was over 600 µM; with HT-29 [2] it was 28 µM; with MCF7-CP it was over 600 µM; in the test with MCF7, over 600 µM. Also, the Ratio in test [3] is listed as over 20.

Turning to `O=[N+]([O-])c1ccc(COP(=O)(N(CCBr)CCBr)N(CCBr)CCBr)s1`, the values for the LC99 in the test with B16, in the test with MCF7-CP and in the test with MCF7 were 1.1 µM, 1.9 µM and 2.4 µM, respectively.

`NP(=O)(OCc1cc(Br)c([N+](=O)[O-])s1)N(CCBr)CCBr` (stereo not drawn): the LC99 with B16 was determined as 0.44 µM; in the test with HT-29 [1], 0.91 µM; with HT-29 [2], 0.25 µM; in the test with MCF7-CP, 1.3 µM; in the test on MCF7, 0.62 µM. Further, in test [3], the Ratio is recorded as 3.6.

Turning to `O=[N+]([O-])c1ccc(COP(=O)(N(CCCl)CCCl)N(CCCl)CCCl)o1`, the LC99 in the test with B16 was determined as 9.3 µM; in the test with HT-29 [1], 12 µM; in the test on HT-29 [2], 3.4 µM; in the test on MCF7-CP, 22 µM; with MCF7, 20 µM. In test [3], the Ratio is 3.5.

As for `O=P1(N(CCCl)CCCl)NC(OO)CCO1` (stereo not drawn) [PERFOSFAMIDE], the figures for the LC99 in the test on B16, with MCF7-CP and in the test with MCF7 were 11 µM, 145 µM and 14 µM, respectively.
